Results from ChEMBL document CHEMBL3286357, “Design, synthesis and pharmacological evaluation of novel substituted quinoline-2-carboxamide derivatives as human dihydroorotate dehydrogenase (hDHODH) inhibitors and anticancer agents” (Eur J Med Chem, 2014).

What was measured:
[1] = molecular target: Dihydroorotate dehydrogenase (quinone), mitochondrial (Homo sapiens, UniProt Q02127); assay: Inhibition of recombinant human DHODH activity after 20 mins by DCIP dye based colorimetric analysis in presence of 1 mM L-dihydroorotate and 0.1 mM CqD
[2] = test system: A-375; assay: Antiproliferative activity against human A375 cells at 0.41 ug/ml for 24 hrs by MTT assay; assay type: functional; details: A-375, 24 h
Method in brief: (§1)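 HEP-3B or A-375 cells were grown in DMEM with 10% FBS, 5% HBSS, penicillin, streptomycin and amphotericin B at 37 C and 5% CO2. Cells were seeded at 2 × 10^4 per well and preincubated for 24 h. They were then exposed to ten 1:3 serial dilutions from a top concentration of 100, made from 2% DMSO stocks. MTT was added for 3 h, formazan was dissolved in DMSO, and A550 was read. Wells were run in triplicate across three independent experiments. IC50 came from dose-response curves.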

[3] = test system: A-375; assay: Antiproliferative activity against human A375 cells at 0.02 ug/ml for 24 hrs by MTT assay; assay type: functional; details: A-375, 24 h
Method in brief: as §1

[4] = Antiproliferative activity against human Hep3B cells at 33.33 ug/ml for 24 hrs by MTT assay; assay type: functional, Hep 3B2
Method in brief: as §1

[5] = Antiproliferative activity against human Hep3B cells at 1.23 ug/ml for 24 hrs by MTT assay; assay type: functional, Hep 3B2
Method in brief: as §1

[6] = test system: A-375; assay: Antiproliferative activity against human A375 cells at 0.05 ug/ml for 24 hrs by MTT assay; assay type: functional; details: A-375, 24 h
Method in brief: as §1

[7] = Antiproliferative activity against human Hep3B cells at 11.11 ug/ml for 24 hrs by MTT assay; assay type: functional, Hep 3B2
Method in brief: as §1

[8] = test system: HEP-3B (human hepatoma); assay: Antiproliferative activity against human Hep3B cells for 24 hrs by MTT assay
[9] = test system: A-375; assay: Antiproliferative activity against human A375 cells at 1.23 ug/ml for 24 hrs by MTT assay; assay type: functional; details: A-375, 24 h
Method in brief: as §1

[10] = Antiproliferative activity against human Hep3B cells at 0.01 ug/ml for 24 hrs by MTT assay; assay type: functional, Hep 3B2
Method in brief: as §1

[11] = Antiproliferative activity against human Hep3B cells at 0.05 ug/ml for 24 hrs by MTT assay; assay type: functional, Hep 3B2
Method in brief: as §1

[12] = test system: A-375; assay: Antiproliferative activity against human A375 cells at 100 ug/ml for 24 hrs by MTT assay; assay type: functional; details: A-375, 24 h
Method in brief: as §1

[13] = Antiproliferative activity against human Hep3B cells at 0.14 ug/ml for 24 hrs by MTT assay; assay type: functional, Hep 3B2
Method in brief: as §1

[14] = test system: A-375; assay: Antiproliferative activity against human A375 cells at 0.01 ug/ml for 24 hrs by MTT assay; assay type: functional; details: A-375, 24 h
Method in brief: as §1

[15] = Retention time of compound by HPLC analysis; assay type: physicochemical
[16] = test system: A-375; assay: Antiproliferative activity against human A375 cells at 33.33 ug/ml for 24 hrs by MTT assay; assay type: functional; details: A-375, 24 h
Method in brief: as §1

[17] = Antiproliferative activity against human Hep3B cells at 100 ug/ml for 24 hrs by MTT assay; assay type: functional, Hep 3B2
Method in brief: as §1

[18] = test system: A-375; assay: Antiproliferative activity against human A375 cells at 3.7 ug/ml for 24 hrs by MTT assay; assay type: functional; details: A-375, 24 h
Method in brief: as §1

[19] = test system: A-375 (human melanoma); assay: Antiproliferative activity against human A375 cells for 24 hrs by MTT assay; details: A-375, 24 h
[20] = test system: A-375; assay: Antiproliferative activity against human A375 cells at 0.14 ug/ml for 24 hrs by MTT assay; assay type: functional; details: A-375, 24 h
Method in brief: as §1

[21] = Antiproliferative activity against human Hep3B cells at 3.7 ug/ml for 24 hrs by MTT assay; assay type: functional, Hep 3B2
Method in brief: as §1

[22] = Antiproliferative activity against human Hep3B cells at 0.41 ug/ml for 24 hrs by MTT assay; assay type: functional, Hep 3B2
Method in brief: as §1

[23] = test system: A-375; assay: Antiproliferative activity against human A375 cells at 11.11 ug/ml for 24 hrs by MTT assay; assay type: functional; details: A-375, 24 h
Method in brief: as §1

[24] = Antiproliferative activity against human Hep3B cells at 0.02 ug/ml for 24 hrs by MTT assay; assay type: functional, Hep 3B2
Method in brief: as §1

Chain of Dihydroorotate dehydrogenase (quinone), mitochondrial (Q02127 whole entry): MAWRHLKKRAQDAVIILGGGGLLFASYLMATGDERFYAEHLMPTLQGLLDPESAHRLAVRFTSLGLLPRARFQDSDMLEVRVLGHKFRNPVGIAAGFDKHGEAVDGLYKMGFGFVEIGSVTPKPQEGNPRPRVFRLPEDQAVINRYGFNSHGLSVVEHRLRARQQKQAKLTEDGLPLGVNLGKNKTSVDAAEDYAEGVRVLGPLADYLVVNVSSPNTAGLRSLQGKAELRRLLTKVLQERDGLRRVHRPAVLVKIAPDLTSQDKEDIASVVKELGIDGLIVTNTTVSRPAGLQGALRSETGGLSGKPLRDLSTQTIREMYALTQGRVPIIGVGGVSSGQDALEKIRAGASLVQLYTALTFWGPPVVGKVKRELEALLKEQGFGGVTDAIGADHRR

Row | IC50 [1] [µM] | IC50 [8] [µM] | Retention_time [15] [min] | IC50 [19] [µM] | Structure (SMILES) | inhibition at 0.41 µg/mL [2] [%] | inhibition at 0.02 µg/mL [3] [%] | inhibition at 33.33 µg/mL [4] [%] | inhibition at 1.23 µg/mL [5] [%] | inhibition at 0.05 µg/mL [6] [%] | inhibition at 11.11 µg/mL [7] [%] | inhibition at 1.23 µg/mL [9] [%] | inhibition at 0.01 µg/mL [10] [%] | inhibition at 0.05 µg/mL [11] [%] | inhibition at 100 µg/mL [12] [%] | inhibition at 0.14 µg/mL [13] [%] | inhibition at 0.01 µg/mL [14] [%] | inhibition at 33.33 µg/mL [16] [%] | inhibition at 100 µg/mL [17] [%] | inhibition at 3.7 µg/mL [18] [%] | inhibition at 0.14 µg/mL [20] [%] | also measured
1 | 6.09 | 12.6 | 7 | 29.9 | Cc1c(C(=O)Nc2c(F)cc(-c3cccc(F)c3)cc2F)nc2ccc(C(F)(F)F)cc2c1O | 16.5 | 1.28 | 45.2 | 15.3 | 3.47 | 36.2 | 21.2 | -0.33 | 1.35 | 95.2 | 2.65 | 0.16 | 61.3 | 68.4 | 34.3 | 9.37 | inhibition at 3.7 µg/mL [21]: 31.2%; inhibition at 0.41 µg/mL [22]: 9.38%; inhibition at 11.11 µg/mL [23]: 46.3%; inhibition at 0.02 µg/mL [24]: 0.06%
2 | 0.94 | 6.98 | 7.1 | 5.03 | COc1ccc2nc(C(=O)Nc3c(F)cc(-c4cccc(F)c4)cc3F)c(C)c(O)c2c1 | 28.7 | 2.13 | 31.2 | 13.3 | 6.38 | 29.3 | 36.2 | 0.105 | 1.35 | 96.8 | 2.68 | 0.79 | 64.9 | 46.2 | 49.9 | 11.6 | inhibition at 3.7 µg/mL [21]: 25.2%; inhibition at 0.41 µg/mL [22]: 4.5%; inhibition at 11.11 µg/mL [23]: 57.2%; inhibition at 0.02 µg/mL [24]: 0.87%
3 | 2.28 | 50.6 | 6.4 | 18.1 | COc1ccc2nc(C(=O)Nc3ccc(-c4ccccc4)cc3)c(C)c(O)c2c1 | 7.62 | 0.56 | 48.4 | 14.2 | 1.98 | 36.2 | 18.7 | 0.35 | 1.23 | 66.9 | 3.52 | 0.13 | 46.2 | 79.3 | 27.2 | 3.05 | inhibition at 3.7 µg/mL [21]: 23.5%; inhibition at 0.41 µg/mL [22]: 7.58%; inhibition at 11.11 µg/mL [23]: 36.2%; inhibition at 0.02 µg/mL [24]: 0.96%
4 | 3.21 | 8.13 | 6.3 | 15.8 | CCc1ccc2nc(C(=O)Nc3c(F)cc(-c4cccc(F)c4)cc3F)c(C)c(O)c2c1 | 3.56 | -0.12 | 56.3 | 23.5 | 0.68 | 46.3 | 12.2 | 0.74 | 5.62 | 47.2 | 11.2 | -0.35 | 28.4 | 63.2 | 17.9 | 1.57 | inhibition at 3.7 µg/mL [21]: 31.2%; inhibition at 0.41 µg/mL [22]: 16.2%; inhibition at 11.11 µg/mL [23]: 26.4%; inhibition at 0.02 µg/mL [24]: 2.05%
